In ChEMBL document CHEMBL5653631, “A Potent and Selective ULK1 Inhibitor Suppresses Autophagy and Sensitizes Cancer Cells to Nutrient Stress” (iScience, 2018):

What was measured:
[1] = target: RAC-beta serine/threonine-protein kinase (Homo sapiens) (UniProt P31751); test: Inhibition of human recombinant AKT2 at 500 nM related to control ULK1
[2] = target: T1, Serine/threonine-protein kinase Sgk1 (Homo sapiens) (UniProt O00141); test: Inhibition of human recombinant SGK1 at 500 nM related to control ULK1
T1 sequence (whole entry): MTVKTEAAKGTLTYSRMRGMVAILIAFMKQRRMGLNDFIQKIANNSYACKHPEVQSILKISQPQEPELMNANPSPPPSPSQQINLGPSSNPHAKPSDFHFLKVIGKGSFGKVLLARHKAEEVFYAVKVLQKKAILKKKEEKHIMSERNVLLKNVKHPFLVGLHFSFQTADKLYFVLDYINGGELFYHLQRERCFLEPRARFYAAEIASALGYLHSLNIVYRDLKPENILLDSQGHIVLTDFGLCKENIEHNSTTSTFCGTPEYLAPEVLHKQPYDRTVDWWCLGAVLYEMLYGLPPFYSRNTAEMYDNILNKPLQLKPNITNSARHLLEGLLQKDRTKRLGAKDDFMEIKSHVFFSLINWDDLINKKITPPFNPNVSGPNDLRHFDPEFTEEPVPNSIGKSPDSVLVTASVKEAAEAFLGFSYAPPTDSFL

[3] = target: Activin receptor type-1-like (Homo sapiens) (UniProt P37023); test: Inhibition of human recombinant ALK1 at 15 nM in presence of ATP by radiometric assay relative to control
Outline: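 Panel of 327 recombinant human kinases, each assayed in vitro by radiometric activity assay in duplicate at a single inhibitor concentration per compound, chosen with reference to its ULK1 inhibition. Activity remaining was expressed as percent of vehicle control, and percent inhibition was calculated as 100 minus percent activity remaining.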

[4] = target: T2, cAMP-dependent protein kinase catalytic subunit PRKX (Homo sapiens) (UniProt P51817); test: Inhibition of human recombinant PRKX at 15 nM in presence of ATP by radiometric assay relative to control
T2 sequence (whole entry): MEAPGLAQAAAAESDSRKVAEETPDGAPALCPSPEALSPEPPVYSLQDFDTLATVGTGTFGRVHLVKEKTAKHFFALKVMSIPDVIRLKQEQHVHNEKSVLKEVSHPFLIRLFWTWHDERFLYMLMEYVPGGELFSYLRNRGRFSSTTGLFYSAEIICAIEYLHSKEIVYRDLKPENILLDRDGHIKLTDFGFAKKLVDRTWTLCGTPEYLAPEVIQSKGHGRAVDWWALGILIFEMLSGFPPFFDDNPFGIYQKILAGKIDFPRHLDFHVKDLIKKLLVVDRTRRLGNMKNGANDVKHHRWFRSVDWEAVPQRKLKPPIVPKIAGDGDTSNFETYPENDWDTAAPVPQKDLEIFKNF

[5] = target: Calcium/calmodulin-dependent protein kinase type 1 (Homo sapiens) (UniProt Q14012); test: Inhibition of human recombinant CaMK1a at 15 nM in presence of ATP by radiometric assay relative to control
[6] = target: Ribosomal protein S6 kinase alpha-4 (Homo sapiens) (UniProt O75676); test: Inhibition of human recombinant MSK2 at 15 nM related to control ULK1
[7] = target: Cyclin-dependent kinase 6 (Homo sapiens) (UniProt Q00534); test: Inhibition of human recombinant CDK6 at 15 nM related to control ULK1
[8] = target: Serine/threonine-protein kinase WNK3 (Homo sapiens) (UniProt Q9BYP7); test: Inhibition of human recombinant Wnk3 at 15 nM in presence of ATP by radiometric assay relative to control
[9] = target: Tyrosine-protein kinase BTK (Homo sapiens) (UniProt Q06187); test: Inhibition of human recombinant BTK at 15 nM related to control ULK1
[10] = target: T3, Testis-specific serine/threonine-protein kinase 1 (Homo sapiens) (UniProt Q9BXA7); test: Inhibition of human recombinant TSSK1 at 15 nM related to control ULK1
T3 sequence (whole entry): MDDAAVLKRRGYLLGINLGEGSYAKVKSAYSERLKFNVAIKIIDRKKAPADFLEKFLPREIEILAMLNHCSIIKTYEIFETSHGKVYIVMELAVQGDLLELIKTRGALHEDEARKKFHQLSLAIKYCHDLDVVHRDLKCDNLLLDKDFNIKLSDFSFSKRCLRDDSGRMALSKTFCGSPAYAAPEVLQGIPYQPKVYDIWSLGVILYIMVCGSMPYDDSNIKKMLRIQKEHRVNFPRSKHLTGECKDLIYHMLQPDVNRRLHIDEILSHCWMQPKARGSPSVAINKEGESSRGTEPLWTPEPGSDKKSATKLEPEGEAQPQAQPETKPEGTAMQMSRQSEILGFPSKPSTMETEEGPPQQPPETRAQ

[11] = target: T4, Testis-specific serine/threonine-protein kinase 2 (Homo sapiens) (UniProt Q96PF2); test: Inhibition of human recombinant TSSK2 at 40 nM related to control ULK1
T4 sequence (whole entry): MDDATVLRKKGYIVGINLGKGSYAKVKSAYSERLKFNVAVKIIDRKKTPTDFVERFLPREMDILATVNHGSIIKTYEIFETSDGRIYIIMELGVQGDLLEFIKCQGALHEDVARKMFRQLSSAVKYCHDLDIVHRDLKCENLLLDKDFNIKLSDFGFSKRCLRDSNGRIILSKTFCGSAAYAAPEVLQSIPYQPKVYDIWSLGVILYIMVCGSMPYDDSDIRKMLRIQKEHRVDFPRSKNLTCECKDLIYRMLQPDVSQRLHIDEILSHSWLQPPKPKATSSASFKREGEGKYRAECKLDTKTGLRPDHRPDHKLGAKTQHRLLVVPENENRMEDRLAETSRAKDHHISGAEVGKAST

[12] = target: T5, MAPK/MAK/MRK overlapping kinase (Homo sapiens) (UniProt Q9UQ07); test: Inhibition of human recombinant MOK at 40 nM related to control ULK1
T5 sequence (whole entry): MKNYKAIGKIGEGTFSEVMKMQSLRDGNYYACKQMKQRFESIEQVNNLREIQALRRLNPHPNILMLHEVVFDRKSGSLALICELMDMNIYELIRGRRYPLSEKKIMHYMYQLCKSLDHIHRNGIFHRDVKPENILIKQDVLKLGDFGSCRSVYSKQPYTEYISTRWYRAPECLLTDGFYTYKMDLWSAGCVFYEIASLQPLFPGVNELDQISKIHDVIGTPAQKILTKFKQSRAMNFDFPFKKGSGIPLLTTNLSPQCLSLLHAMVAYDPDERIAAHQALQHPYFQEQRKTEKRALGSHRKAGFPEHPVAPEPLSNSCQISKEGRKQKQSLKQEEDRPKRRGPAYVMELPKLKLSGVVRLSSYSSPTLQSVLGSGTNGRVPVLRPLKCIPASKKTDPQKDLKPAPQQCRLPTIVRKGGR

[13] = target: RAC-alpha serine/threonine-protein kinase (Homo sapiens) (UniProt P31749); test: Inhibition of human recombinant AKT1 at 40 nM in presence of ATP by radiometric assay relative to control
Outline: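 Panel of 327 recombinant human kinases in radiometric activity assays, each screened in duplicate at a single inhibitor concentration; percent activity remaining relative to vehicle control, percent inhibition taken as 100 minus activity remaining.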

Activin receptor type-1-like (Homo sapiens), sequence (P37023 whole entry): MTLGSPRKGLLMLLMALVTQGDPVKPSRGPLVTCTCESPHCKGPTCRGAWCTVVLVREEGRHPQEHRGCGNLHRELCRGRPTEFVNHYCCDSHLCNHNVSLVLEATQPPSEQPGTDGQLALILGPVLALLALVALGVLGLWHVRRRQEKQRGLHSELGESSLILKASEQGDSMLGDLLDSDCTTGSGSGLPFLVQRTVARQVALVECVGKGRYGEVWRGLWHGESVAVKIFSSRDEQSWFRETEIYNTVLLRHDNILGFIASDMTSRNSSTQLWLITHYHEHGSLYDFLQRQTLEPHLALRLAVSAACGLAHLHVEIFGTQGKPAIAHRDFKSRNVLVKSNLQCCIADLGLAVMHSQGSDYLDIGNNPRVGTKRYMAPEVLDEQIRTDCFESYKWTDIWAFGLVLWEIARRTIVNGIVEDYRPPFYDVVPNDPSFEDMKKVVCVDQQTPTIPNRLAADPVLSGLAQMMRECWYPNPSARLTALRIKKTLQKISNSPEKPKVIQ
Cyclin-dependent kinase 6 (Homo sapiens), sequence (Q00534 whole entry): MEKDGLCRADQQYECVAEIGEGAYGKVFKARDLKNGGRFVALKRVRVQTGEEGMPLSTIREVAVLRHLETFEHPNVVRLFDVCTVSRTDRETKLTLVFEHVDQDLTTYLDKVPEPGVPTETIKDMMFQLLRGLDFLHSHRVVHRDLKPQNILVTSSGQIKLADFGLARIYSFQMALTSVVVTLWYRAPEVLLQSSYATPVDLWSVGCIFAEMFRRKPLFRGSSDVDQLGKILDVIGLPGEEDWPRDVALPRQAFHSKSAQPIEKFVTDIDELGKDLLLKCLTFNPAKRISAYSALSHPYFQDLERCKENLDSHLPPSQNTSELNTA
Ribosomal protein S6 kinase alpha-4 (Homo sapiens), sequence (O75676 whole entry, looked up): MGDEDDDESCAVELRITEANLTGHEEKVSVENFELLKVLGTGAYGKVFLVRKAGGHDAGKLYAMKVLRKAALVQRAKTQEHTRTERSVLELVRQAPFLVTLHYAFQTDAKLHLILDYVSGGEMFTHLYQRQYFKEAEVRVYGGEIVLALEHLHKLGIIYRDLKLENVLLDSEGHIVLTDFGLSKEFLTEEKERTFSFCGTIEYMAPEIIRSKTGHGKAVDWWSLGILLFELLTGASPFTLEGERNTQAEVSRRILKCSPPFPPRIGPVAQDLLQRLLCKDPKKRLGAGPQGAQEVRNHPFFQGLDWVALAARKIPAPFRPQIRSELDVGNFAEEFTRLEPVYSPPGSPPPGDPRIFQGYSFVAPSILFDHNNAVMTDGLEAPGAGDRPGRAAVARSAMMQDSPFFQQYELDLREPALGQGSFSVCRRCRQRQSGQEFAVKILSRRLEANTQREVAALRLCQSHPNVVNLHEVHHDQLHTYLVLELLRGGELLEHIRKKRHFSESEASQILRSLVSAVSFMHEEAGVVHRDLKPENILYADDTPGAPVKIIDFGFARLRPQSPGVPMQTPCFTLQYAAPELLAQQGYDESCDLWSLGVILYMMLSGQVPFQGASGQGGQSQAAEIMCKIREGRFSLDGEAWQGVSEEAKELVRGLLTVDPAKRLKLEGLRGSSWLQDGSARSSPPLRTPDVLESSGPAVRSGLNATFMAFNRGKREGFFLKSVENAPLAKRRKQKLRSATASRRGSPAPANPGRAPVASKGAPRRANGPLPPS
RAC-beta serine/threonine-protein kinase (Homo sapiens), sequence (P31751 whole entry): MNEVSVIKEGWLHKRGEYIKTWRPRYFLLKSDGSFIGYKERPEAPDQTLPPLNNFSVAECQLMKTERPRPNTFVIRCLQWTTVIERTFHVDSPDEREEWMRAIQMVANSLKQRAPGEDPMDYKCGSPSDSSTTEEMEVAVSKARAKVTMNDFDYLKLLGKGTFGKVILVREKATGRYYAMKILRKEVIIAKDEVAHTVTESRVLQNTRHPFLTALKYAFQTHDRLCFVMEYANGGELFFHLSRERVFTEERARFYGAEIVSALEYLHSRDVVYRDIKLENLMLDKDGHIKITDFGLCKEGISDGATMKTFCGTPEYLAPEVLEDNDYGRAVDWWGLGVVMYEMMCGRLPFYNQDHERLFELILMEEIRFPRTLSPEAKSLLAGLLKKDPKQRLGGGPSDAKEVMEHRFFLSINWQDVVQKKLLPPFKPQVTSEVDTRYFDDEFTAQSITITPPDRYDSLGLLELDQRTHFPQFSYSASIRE
Tyrosine-protein kinase BTK (Homo sapiens), sequence (Q06187 whole entry): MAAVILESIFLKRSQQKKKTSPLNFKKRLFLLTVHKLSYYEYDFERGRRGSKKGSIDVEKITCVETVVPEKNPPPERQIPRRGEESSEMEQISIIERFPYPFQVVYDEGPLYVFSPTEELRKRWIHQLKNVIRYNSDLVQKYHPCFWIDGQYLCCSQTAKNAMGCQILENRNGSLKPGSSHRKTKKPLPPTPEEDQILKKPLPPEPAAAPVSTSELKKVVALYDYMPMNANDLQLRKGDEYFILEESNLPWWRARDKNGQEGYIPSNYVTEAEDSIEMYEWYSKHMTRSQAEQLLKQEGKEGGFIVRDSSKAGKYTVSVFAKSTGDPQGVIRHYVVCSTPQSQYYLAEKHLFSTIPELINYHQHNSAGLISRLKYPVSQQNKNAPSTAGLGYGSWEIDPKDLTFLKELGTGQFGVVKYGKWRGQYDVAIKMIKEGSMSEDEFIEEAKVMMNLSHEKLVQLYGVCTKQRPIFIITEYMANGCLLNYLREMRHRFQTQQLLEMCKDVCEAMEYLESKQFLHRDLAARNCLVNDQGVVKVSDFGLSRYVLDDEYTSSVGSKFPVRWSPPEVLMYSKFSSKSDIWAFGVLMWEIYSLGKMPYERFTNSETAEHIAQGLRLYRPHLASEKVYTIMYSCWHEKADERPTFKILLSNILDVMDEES
Calcium/calmodulin-dependent protein kinase type 1 (Homo sapiens), sequence (Q14012 whole entry, looked up): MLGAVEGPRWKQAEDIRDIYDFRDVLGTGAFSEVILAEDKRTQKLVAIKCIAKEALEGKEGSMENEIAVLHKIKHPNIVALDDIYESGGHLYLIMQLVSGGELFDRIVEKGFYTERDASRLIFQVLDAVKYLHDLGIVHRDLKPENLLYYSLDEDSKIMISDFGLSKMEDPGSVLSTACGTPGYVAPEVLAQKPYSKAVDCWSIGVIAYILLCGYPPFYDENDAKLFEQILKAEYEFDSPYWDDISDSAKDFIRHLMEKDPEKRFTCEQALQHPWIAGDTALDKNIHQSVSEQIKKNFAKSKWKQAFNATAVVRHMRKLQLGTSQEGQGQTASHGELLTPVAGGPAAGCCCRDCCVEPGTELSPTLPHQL
RAC-alpha serine/threonine-protein kinase (Homo sapiens), sequence (P31749 whole entry): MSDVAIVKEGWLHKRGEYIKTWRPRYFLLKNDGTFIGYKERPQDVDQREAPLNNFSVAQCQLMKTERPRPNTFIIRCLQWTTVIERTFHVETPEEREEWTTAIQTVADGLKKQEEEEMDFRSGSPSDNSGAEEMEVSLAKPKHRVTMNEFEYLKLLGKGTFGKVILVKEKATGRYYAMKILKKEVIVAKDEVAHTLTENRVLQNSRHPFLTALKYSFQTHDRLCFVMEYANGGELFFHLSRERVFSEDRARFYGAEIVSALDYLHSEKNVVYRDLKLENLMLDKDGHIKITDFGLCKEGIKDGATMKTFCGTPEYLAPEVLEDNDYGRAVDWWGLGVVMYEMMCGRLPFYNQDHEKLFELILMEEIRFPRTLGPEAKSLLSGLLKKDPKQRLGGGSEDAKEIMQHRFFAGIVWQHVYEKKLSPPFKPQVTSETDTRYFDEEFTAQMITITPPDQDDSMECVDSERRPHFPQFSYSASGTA

CNC(=O)c1ccccc1Oc1nc(Nc2cc(OC)c(OC)c(OC)c2)ncc1Br
fold change (FC) [1]: 0.09
fold change (FC) [2]: 0.03

CC(C)[C@H](NC(=O)c1cc(-c2cnn3cc(-c4ccc(OCCN5CCCCC5)cc4)cnc23)cs1)C(F)(F)F
inhibition [3]: 7%
inhibition [4]: 16%
inhibition [5]: 7%
fold change (FC) [6]: 0
fold change (FC) [7]: 0.09
inhibition [8]: 0%
fold change (FC) [9]: 0
fold change (FC) [10]: 0.26

O=C(N[C@@H](C1CC1)C(F)(F)F)c1cc(-c2cnn3cc(-c4ccc(F)cc4)cnc23)cs1
fold change (FC) [11]: 0
fold change (FC) [12]: 0
inhibition [13]: 0%
